# Bioassay records as filed in PubChem BioAssay.
# Hits are enriched below; roughly 2.3% of the tested compounds scored in any of these assays.
# TAAR1 agonist: human TAAR1 agonism; AID 624467; Q96RJ0; activation, % at 3 µM; CHO RD-HGA16 TAAR1, Fluo-8 calcium fluorescence; vehicle wells 0%, saturating PEA agonist 100%; 360,000 compounds, 0.99% hits;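 active = activation above the mean activation of all test compounds in the run plus 3 SD, cut at about 38% in these data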
#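 System: CHO RD-HGA16 cells carrying human TAAR1 plus Gα16; Incubation: 17-24 h seeding, 75 min 37 °C dye, 30 min RT; Measured by: Fluo-8 fluorescence, 5 s baseline then 140 s kinetic read; Control set: DMSO and PEA EC100; Replication: single well for each compound.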
# OXTR potentiator: potentiates the human oxytocin receptor response | P30559 | CHO-OTR cells, Fluo-8 calcium fluorescence, potentiator mode; 0% = oxytocin EC15, 100% = EC100 | activation, % at 3 µM | 320,000 compounds, 0.061% hits;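 active = activation above that plate's cutoff, the mean activation of tested compounds plus 3 SD, cut at about 6.6% in these data, passing the limit was not always enough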;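 also: 100% uses oxytocin at 75 nM as the full agonist control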
# Target sequence (P30559 whole entry, looked up): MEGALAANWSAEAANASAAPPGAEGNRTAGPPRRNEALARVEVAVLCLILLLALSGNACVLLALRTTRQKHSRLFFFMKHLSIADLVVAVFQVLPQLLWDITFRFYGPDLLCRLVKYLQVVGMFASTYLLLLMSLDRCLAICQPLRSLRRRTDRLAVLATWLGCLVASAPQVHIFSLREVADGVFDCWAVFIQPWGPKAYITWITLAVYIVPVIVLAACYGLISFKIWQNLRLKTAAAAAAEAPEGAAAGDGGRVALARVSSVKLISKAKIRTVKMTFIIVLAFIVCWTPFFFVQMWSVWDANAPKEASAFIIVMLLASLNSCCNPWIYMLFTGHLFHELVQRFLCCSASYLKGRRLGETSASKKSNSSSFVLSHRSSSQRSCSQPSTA
#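 Measured by – Fluo-8 calcium dye fluorescence · Test system – human OTR in CHO cells · Dosing – one concentration, 3.0 µM compound · Controls – EC15 oxytocin alone as 0%, 75 nM oxytocin as 100% · Evaluation – normalized max/min fluorescence ratio, % activation · Timing – 6 min pre-incubation, 100 s read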
# OXTR agonist: agonists of human oxytocin receptor; 320,000 compounds, 0.32% hits; P30559; CHO-OTR cells, Fluo-8 calcium fluorescence; normalized: DMSO 0%, oxytocin 100%; activation, % at 3 µM;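 active = activation above the mean of all tested compounds plus 3 SD, cutoff set per screening run, cut at about 20% in these data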;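 also: peak over basal fluorescence ratio from a 100 s FLIPR kinetic read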
# TAAR1 antag: human TAAR1 antagonism. Q96RJ0. CHO RD-HGA16 TAAR1, Fluo-8 calcium fluorescence, antagonist. inhibition, % at 3 µM. 360,000 compounds, 1.5% hits. AID 624466;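 active = inhibition above a per-plate cutoff, the mean inhibition of test compounds on that plate plus 3 SD, cut at about 49% in these data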;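 also: 0% = DMSO plus EC80 beta-PEA response and 100% = DMSO alone without agonist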
#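 System: CHO RD-HGA16 cells bearing hTAAR1. Reagent: EC80 β-phenethylamine stimulus. Schedule: seeding 17-24 h prior, 75-min 37 °C, 30-min RT dye loading. Signal: Fluo-8 intracellular calcium dye fluorescence, real-time kinetic reads. Read-out: % inhibition from peak post-agonist over basal fluorescence ratio. Benchmarks: vehicle wells and EC80 agonist wells. Replicates: n of 1.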
# V1aR counter: V1a receptor agonism, counter-screen for OXTR agonists; P37288; CHO-V1R cells, Fluo-8 calcium fluorescence, agonist mode; 0% DMSO, 100% 3 nM vasopressin; activation, % at 3 µM; 320,000 compounds, 0.25% hits; AID 2797;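 active = activation above the mean activation of all tested compounds plus 3 SD, per screening run, cut at about 20% in these data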;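 also: signal is peak over basal fluorescence ratio across a 100 second FLIPR read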
# The depositor's hits bear a star; / = no result shown.
SMILES,TAAR1 agonist,OXTR potentiator,OXTR agonist,TAAR1 antag,V1aR counter
COc1cc(OC)c(N2CC(C(=O)NCCC3=CCCCC3)CC2=O)cc1Cl (stereo not drawn),3,-5,1,-16,2
Cc1ccc(OCC(=O)NNC(=S)NC(=O)c2ccc(Br)o2)c(C)c1,11,/,/,11,/
Cc1cc([N+](=O)[O-])cc2c1NC(=O)C2(O)N1CCOCC1 (stereo not drawn),2,-2,0,-2,0
O=C(/C=C/c1cccs1)c1ccc(NC(=O)c2cccc(Br)c2)cc1,7,-7,0,55*,2
COc1ccc(CC(=O)Nc2ccc(S(=O)(=O)N(C)C3CCN(C)CC3)cc2)cc1,8,-2,2,6,2
COc1ccc2c(c1OC)C(=O)OC2n1c(O)c(N=NC(C)=O)c2ccccc21 (stereo not drawn),-3,14,1,6,0
COc1ccc2c(c1)CCc1c(C(=O)NCCc3ccc(OC)c(OC)c3)noc1-2,12,-9,5,49*,5
O=[N+]([O-])c1ccc(N2N=C(c3ccco3)CC2c2ccccc2)cc1 (stereo not drawn),9,-17,2,42,4
Cc1cccc(N=Nc2ccc(O)c3ncccc23)c1,30,-1,2,76*,0
Cc1cc(N2CCC(C)CC2)c(F)cc1[N+](=O)[O-],1,2,0,-9,0
O=S1(=O)N[C@H](Cc2ccccc2)COc2cccc(N3CCCCC3)c21,1,/,/,14,/
COc1ccc(NC(=O)c2ccc3ccccc3c2)cc1NS(=O)(=O)c1ccc(F)cc1,1,-6,-1,7,0
O=C(N/N=C/c1c(O)ccc2ccccc12)c1cccc(C(F)(F)F)c1,58*,-14,46*,62*,53*
CCc1cc2c(COC(=O)CCNS(=O)(=O)c3cccc(C(F)(F)F)c3)cc(=O)oc2cc1O,3,-6,0,53*,1
CC(C)[C@@H]1CC2=C(C(=O)OC(C)(C)O2)[C@H](CCc2ccccc2)O1,8,/,/,-19,/
N#Cc1c2n(c3c(N)ncnc13)CCCCC2,5,-6,-1,-1,-1
CCOC(=O)C1=C(Cn2cnc3ccccc32)NC(=O)NC1c1cc(C)ccc1C (stereo not drawn),58*,-7,12,65*,0
CCOc1ccc(C(C)=O)cc1COC(=O)c1ccc2c(c1)NC(=O)CS2,11,-10,5,52*,5
O=C(N/N=C/C=C\c1ccco1)c1cccs1,2,-4,-1,3,0
Cc1cccc2nc(-c3ccccc3)c(-c3ccc(CN4CCC(n5cc(-c6ccccc6)[nH]c5=O)CC4)cc3)nc12,2,/,/,-9,/
O=C(N/N=C\c1cn(-c2ccccc2)nc1-c1ccccc1)c1ccc2c(c1)OCO2,10,-17,-2,55*,0
Cc1ccoc1C(=O)N1CCCCC1C(=O)O (stereo not drawn),7,-16,1,-4,2
O=C(COC(=O)c1ccc(O)cc1)Nc1cc(S(=O)(=O)N2CCOCC2)ccc1Cl,27,-10,12,53*,10
Cc1ccc(-c2cc(C(=O)N3CCN(c4ccc(F)cc4)CC3)c3ccccc3n2)o1,19,-3,-2,46,-1
O=c1c(-c2ccccc2)cocc1-c1ccccc1,0,/,/,2,/
SMILES,TAAR1 agonist,OXTR potentiator,OXTR agonist,TAAR1 antag,V1aR counter
COc1ccccc1C(O)(c1ccccc1)c1ccccc1OC,0,/,/,5,/
Cc1ccccc1OC1C(=O)N(Cc2ccc3c(c2)OCO3)C1c1sccc1C (stereo not drawn),12,-12,3,57*,3
CC(C)C#Cc1ccc2c(c1)O[C@@H](CN(C)S(=O)(=O)c1cn(C)cn1)[C@@H](C)CN([C@H](C)CO)S2(=O)=O,0,/,/,21,/
COc1ccc(NC(=O)CN(C)C(=O)c2cc(-c3ccco3)nc3ccccc23)cc1,13,-3,-1,36,0
CN(Cc1ccccc1)C(=O)[C@@H]1CCCN1C(=O)[C@@H]1CCCN1C(=O)c1cccc2ccccc12,0,/,/,5,/
CC(C)(C)c1nnc(N/N=C/c2cc(Br)ccc2O)n(N)c1=O,25,-9,4,68*,6
CCOc1ccc(S(=O)(=O)NCCC(=O)N(C)Cc2cccs2)cc1,1,-4,1,5,0
Cc1ccc(C(=O)CSc2cc(C)nc(SCC(=O)c3ccccc3)n2)cc1,12,-4,1,54*,2
